Data set [1] in a line: Cytotoxicity in human MT4 cells expressing GFP assessed as reduction in cell viability incubated for 48 hrs by cell-titer-Glo luminescent cell viability assay. In kind it is cell-based. The method, boiled down: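 CC50 values were determined in the MT4 cell line under 10% NHS conditions.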
Data set [2] deals with Human immunodeficiency virus 1. Description: Antiviral activity against HIV1 infected in human PBMC incubated for 24 hrs in presence of 10% NHS by GFP based single cycle HIV replication assay. The conditions noted are these: Human immunodeficiency virus 1, PBMC. It counts as functional, organism-based. In a few lines:
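Human PBMCs infected with wild-type HIV-1 were tested in a single-cycle HIV replication assay containing 10% normal human serum (NHS), and IC50 values were determined.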

Data set [3] is described as follows: Oral bioavailability in Sprague-Dawley rat at 2 mg/kg. It counts as ADME, organism-based. The conditions noted are these: in vivo. In a few lines: (§1)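 Male Sprague–Dawley rats were dosed intravenously at 1 mg/kg or orally at 2 mg/kg, and pharmacokinetic parameters were derived from plasma data for each route.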
The nature of data set [4]: AUC (0 to infinity) in Sprague-Dawley rat at 2 mg/kg, po. In kind it is ADME, organism-based. Details: dose 2 mg/kg, time infinity, route oral. The conditions noted are these: in vivo. In a few lines: as §1
The nature of data set [5]: Clearance in Sprague-Dawley rat at 1 mg/kg, iv. It counts as ADME, organism-based. The conditions noted are these: in vivo. In a few lines: as §1
A short description of data set [6]: Half life in Sprague-Dawley rat at 1 mg/kg, iv. The conditions noted are these: in vivo. It counts as ADME, organism-based. In a few lines:
as §1

Data set [7] can be described thus: AUC (0 to infinity) in Sprague-Dawley rat at 1 mg/kg, iv. It counts as ADME, organism-based. On the set-up: dose 1 mg/kg, time infinity, route intravenous. The conditions noted are these: in vivo. The method, boiled down:
as §1

Data set [8] in a line: Half life in human CD4+ CEM cells at 0.1 to 10 uM by HPLC method. In kind it is ADME, cell-based, CCRF-CEM.
For data set [9], the target named is Human immunodeficiency virus type 1 reverse transcriptase (Human immunodeficiency virus 1, UniProt Q72547). Description: Inhibition of full-length wild-type HIV1 reverse transcriptase expressed in Escherichia coli BL21(DE3) pre-incubated for 30 mins before addition of template/primer substrate and measured after 90 mins.
Data set [10] in a line: Oral bioavailability in Sprague-Dawley rat at 5 mg/kg. In kind it is ADME, organism-based. The conditions noted are these: in vivo.
Data set [11] can be described thus: AUC (0 to infinity) in Sprague-Dawley rat at 5 mg/kg, po. In kind it is ADME, organism-based. The conditions noted are these: in vivo. On the set-up: dose 5 mg/kg, time infinity, route oral.

As usually defined, the CC50 is the concentration that lowers cell viability or growth by half. What is called IC50 is the midpoint of a concentration-inhibition curve. One may read the bioavailability as the share of a dose that reaches the circulation, judged against a reference dose that is usually intravenous. Low values mean little systemic uptake, high ones much systemic uptake. As a reminder, the AUC(0-inf) is total exposure, with the tail of the curve extrapolated. High values mean more exposure, low ones less exposure. The term clearance denotes a measure of how efficiently the substance is removed, as volume per time. The half-life is the time in which the quantity being followed falls by half. Lower therefore signals fast loss.

In the case of `C#C[C@@]1(CO[P@@](=O)(N[C@@H](C)C(=O)OC(C)C)Oc2ccccc2)C[C@H](n2cnc3c(OCC)nc(N)nc32)C[C@H]1O`, the CC50 at 48 h in [1] is more than 4200 nM. Besides, in data set [2], the IC50 was determined as 382 nM.
In the case of `C#C[C@]1(CO)C[C@@H](n2cnc3c(=O)[nH]c(N)nc32)C[C@@H]1O`, the bioavailability in data set [3] came to 91%. Also, the CC50 at 48 h in [1] was more than 42000 nM. Also, the AUC(0-inf) amounted to 3.3 µM·h in [4] and 1.82 µM·h in data set [7]. In data set [5], this molecule registered a clearance of 32.4 mL/min/kg. In addition, the IC50 in data set [2] came out at 24 nM. Also, the half-life in data set [6] is 9.8 h.
Turning to `C#C[C@@]1(CO)C[C@H](n2cnc3c(=O)[nH]c(N)nc32)C[C@H]1O`, the CC50 at 48 h in data set [1] is more than 42000 nM. The IC50 in [2] was more than 2100 nM.
In the same order, the values of `C#C[C@]1(CO[P@@](=O)(N[C@@H](C)C(=O)OC(C)C)Oc2ccccc2)C[C@@H](n2cnc3c(OCC)nc(N)nc32)C[C@@H]1O` are more than 42000 nM and 3 nM.
In data set [8], `C#C[C@]1(COP(=O)(O)OP(=O)(O)OP(=O)(O)O)O[C@@H](n2cnc3c(N)nc(F)nc32)C[C@@H]1O` had a half-life at up to 10 µM of more than 120 h.
In the case of `N#CC1(CO)CC(n2cnc3c(N)nc(F)nc32)CC1O` (racemic), in [1], the 50% cytotoxic concentration (CC50) at 48 h was more than 42000 nM. For the same molecule, the IC50 in data set [2] was more than 2100 nM.
`C#CC1(COP(=O)(O)OP(=O)(O)OP(=O)(O)O)CC(n2cc(C)c(=O)[nH]c2=O)CC1O` (racemic) returned an IC50 in data set [9] of 114 nM.
In the case of `Cc1cn(C2CC(O)C(C#N)(CO)C2)c(=O)[nH]c1=O` (racemic), the CC50 at 48 h in data set [1] is more than 42000 nM. For the same molecule, the IC50 in data set [2] is more than 2100 nM.
For `C#CC1(COP(=O)(O)OP(=O)(O)OP(=O)(O)O)CC(n2cnc3c(N)nc(Cl)nc32)CC1O` (racemic), the IC50 in data set [9] came out at 20200 nM.
For `N#CC1(CO)CC(n2cnc3c(=O)[nH]c(N)nc32)CC1O` (racemic), the CC50 at 48 h in [1] is more than 42000 nM. The IC50 in [2] was 1150 nM.
The corresponding values for `C#CC1(CO)CC(n2cnc3c(=O)[nH]c(N)nc32)CC1O` (racemic) are more than 42000 nM and 33 nM.
Take `Cc1cn(C2CC(O)C(C#N)(COP(=O)(O)OP(=O)(O)OP(=O)(O)O)C2)c(=O)[nH]c1=O` (racemic): it took 523 nM to reach half-maximal inhibition in [9] (IC50).
In data set [9], `C#CC1(COP(=O)(O)OP(=O)(O)OP(=O)(O)O)CC(n2cnc3c(N)nc(F)nc32)CC1O` (racemic) yielded an IC50 of 3460 nM.
Take `C#CC1(CO)CC(n2cc(C)c(=O)[nH]c2=O)CC1O` (racemic): the CC50 at 48 h in data set [1] was more than 42000 nM. In addition, the IC50 in [2] was more than 2100 nM.
As to `C#CC1(CO)CC(n2cnc3c(N)nc(Cl)nc32)CC1O` (racemic), the CC50 at 48 h in data set [1] is more than 42000 nM. The IC50 in data set [2] stood at 232 nM.
`C#CC1(CO)CC(n2cnc3c(N)nc(F)nc32)CC1O` (racemic): the CC50 at 48 h in data set [1] was more than 42000 nM. Besides, in data set [2], the IC50 was determined as 201 nM.
Consider `N#CC1(COP(=O)(O)OP(=O)(O)OP(=O)(O)O)CC(n2cnc3c(=O)[nH]c(N)nc32)CC1O` (racemic), for which, in data set [9], the IC50 turned out to be 444 nM.
On to `C#CC1(COP(=O)(O)OP(=O)(O)OP(=O)(O)O)CC(n2cnc3c(=O)[nH]c(N)nc32)CC1O` (racemic), for which the IC50 in data set [9] was 324 nM.
On to `C#C[C@]1(CO)O[C@@H](n2cnc3c(N)nc(F)nc32)C[C@@H]1O` [ISLATRAVIR], for which the CC50 at 48 h in data set [1] is more than 4200 nM. Besides, the clearance in [5] was found to be 72 mL/min/kg. This molecule also gave a bioavailability in data set [10] of more than 100%. The IC50 in data set [2] stood at 0.21 nM. For the same molecule, the half-life in data set [6] was 0.7 h. Further, the values for the AUC(0-inf) in [11] and in data set [7] were 5 µM·h and 0.78 µM·h, respectively.
`Nc1ccn([C@@H]2CS[C@H](COP(=O)(O)OP(=O)(O)OP(=O)(O)O)O2)c(=O)n1` [LAMIVUDINE TRIPHOSPHATE] gave an IC50 in data set [9] of 15 nM.
Consider `Nc1ccn([C@@H]2CS[C@H](CO)O2)c(=O)n1` [LAMIVUDINE], for which the half-maximal cytotoxic concentration (CC50) at 48 h in [1] is more than 42000 nM. In addition, the IC50 in data set [2] came to 171 nM.

Source of the values: ChEMBL document CHEMBL4196238, “Synthesis and Antiviral Evaluation of Carbocyclic Nucleoside Analogs of Nucleoside Reverse Transcriptase Translocation Inhibitor MK-8591 (4'-Ethynyl-2-fluoro-2'-deoxyadenosine)” (J Med Chem, 2018).
